Measurements published in ChEMBL document CHEMBL3621099, “Design and synthesis of carbazole carboxamides as promising inhibitors of Bruton's tyrosine kinase (BTK) and Janus kinase 2 (JAK2)” (Bioorg Med Chem Lett, 2015).
Values belong to the compound of their own block, whether it stands above or below them.

What was measured:
[1] = biological target: Tyrosine-protein kinase BTK (Homo sapiens, UniProt Q06187); test: Inhibition of human recombinant BTK
[2] = biological target: Tyrosine-protein kinase Lck (Homo sapiens, UniProt P06239); test: Inhibition of LCK (unknown origin)
Sequence of Tyrosine-protein kinase Lck (P06239 whole entry): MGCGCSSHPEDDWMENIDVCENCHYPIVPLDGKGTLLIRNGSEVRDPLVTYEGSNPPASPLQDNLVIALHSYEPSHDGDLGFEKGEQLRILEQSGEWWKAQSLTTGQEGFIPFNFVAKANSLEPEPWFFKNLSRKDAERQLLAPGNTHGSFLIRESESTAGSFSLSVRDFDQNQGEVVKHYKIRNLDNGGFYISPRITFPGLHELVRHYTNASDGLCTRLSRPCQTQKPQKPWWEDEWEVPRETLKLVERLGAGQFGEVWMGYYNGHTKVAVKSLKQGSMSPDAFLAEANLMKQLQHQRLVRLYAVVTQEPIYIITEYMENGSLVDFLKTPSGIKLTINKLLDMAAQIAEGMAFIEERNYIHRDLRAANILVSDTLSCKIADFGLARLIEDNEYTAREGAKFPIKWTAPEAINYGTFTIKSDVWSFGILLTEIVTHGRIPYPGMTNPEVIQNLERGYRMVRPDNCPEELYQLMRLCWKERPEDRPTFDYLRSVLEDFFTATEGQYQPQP

[3] = biological target: T1, Tyrosine-protein kinase Tec (Homo sapiens, UniProt P42680); test: Inhibition of TEC (unknown origin)
T1 sequence (P42680 whole entry): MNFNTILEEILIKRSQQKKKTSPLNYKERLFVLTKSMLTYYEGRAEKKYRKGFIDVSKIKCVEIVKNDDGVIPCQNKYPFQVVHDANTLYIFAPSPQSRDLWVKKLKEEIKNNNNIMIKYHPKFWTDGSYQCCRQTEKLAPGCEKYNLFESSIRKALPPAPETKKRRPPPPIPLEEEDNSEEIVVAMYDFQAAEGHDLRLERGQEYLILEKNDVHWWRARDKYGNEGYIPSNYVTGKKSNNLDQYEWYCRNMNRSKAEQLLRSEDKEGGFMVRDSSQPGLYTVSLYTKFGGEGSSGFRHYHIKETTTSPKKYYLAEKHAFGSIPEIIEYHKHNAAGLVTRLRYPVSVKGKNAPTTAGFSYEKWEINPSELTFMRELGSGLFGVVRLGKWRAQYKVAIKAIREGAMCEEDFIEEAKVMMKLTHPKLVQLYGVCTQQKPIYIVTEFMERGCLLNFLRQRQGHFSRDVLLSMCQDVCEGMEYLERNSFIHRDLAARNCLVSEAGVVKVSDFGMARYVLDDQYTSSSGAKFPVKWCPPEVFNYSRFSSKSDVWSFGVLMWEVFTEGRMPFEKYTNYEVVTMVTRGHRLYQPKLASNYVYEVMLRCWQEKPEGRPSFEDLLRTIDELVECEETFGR

[4] = biological target: Non-receptor tyrosine-protein kinase TYK2 (Homo sapiens, UniProt P29597); test: Inhibition of TYK2 (unknown origin)
Sequence of Non-receptor tyrosine-protein kinase TYK2 (P29597 whole entry): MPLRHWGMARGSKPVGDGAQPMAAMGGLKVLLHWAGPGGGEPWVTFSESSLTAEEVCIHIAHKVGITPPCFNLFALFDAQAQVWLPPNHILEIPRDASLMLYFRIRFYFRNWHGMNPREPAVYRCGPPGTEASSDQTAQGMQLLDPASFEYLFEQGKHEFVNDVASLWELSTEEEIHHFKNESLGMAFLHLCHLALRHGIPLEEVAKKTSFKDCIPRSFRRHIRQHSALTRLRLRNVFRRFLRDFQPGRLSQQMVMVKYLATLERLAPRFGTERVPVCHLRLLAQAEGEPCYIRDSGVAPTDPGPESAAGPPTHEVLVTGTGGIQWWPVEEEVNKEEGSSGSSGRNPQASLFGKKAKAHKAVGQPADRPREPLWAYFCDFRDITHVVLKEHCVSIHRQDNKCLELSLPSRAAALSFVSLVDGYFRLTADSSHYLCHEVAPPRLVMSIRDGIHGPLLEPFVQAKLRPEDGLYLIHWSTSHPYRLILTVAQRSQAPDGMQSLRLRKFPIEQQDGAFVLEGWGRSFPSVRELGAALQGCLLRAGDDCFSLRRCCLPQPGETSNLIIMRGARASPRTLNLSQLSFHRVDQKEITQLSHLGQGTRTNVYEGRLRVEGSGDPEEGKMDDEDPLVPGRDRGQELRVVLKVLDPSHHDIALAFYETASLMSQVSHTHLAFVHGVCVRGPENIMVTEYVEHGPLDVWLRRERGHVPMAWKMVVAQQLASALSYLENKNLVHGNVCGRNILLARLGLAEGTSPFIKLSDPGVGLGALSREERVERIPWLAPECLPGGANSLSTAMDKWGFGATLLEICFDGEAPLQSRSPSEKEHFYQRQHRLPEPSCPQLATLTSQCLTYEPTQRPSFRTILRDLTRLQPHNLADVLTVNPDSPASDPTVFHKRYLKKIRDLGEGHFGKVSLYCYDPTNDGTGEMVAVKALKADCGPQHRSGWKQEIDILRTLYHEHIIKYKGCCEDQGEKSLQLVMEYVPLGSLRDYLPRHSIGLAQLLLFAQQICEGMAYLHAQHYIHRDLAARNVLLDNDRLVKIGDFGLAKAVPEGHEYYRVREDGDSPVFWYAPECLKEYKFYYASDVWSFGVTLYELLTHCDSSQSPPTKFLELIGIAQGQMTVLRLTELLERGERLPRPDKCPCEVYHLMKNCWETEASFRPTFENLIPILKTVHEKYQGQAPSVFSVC

[5] = biological target: Cyclin-dependent kinase 2 (Homo sapiens, UniProt P24941); test: Inhibition of CDK2 (unknown origin)
[6] = biological target: Tyrosine-protein kinase Lyn (Homo sapiens, UniProt P07948); test: Inhibition of LYNa (unknown origin)
Sequence of Tyrosine-protein kinase Lyn (P07948 whole entry): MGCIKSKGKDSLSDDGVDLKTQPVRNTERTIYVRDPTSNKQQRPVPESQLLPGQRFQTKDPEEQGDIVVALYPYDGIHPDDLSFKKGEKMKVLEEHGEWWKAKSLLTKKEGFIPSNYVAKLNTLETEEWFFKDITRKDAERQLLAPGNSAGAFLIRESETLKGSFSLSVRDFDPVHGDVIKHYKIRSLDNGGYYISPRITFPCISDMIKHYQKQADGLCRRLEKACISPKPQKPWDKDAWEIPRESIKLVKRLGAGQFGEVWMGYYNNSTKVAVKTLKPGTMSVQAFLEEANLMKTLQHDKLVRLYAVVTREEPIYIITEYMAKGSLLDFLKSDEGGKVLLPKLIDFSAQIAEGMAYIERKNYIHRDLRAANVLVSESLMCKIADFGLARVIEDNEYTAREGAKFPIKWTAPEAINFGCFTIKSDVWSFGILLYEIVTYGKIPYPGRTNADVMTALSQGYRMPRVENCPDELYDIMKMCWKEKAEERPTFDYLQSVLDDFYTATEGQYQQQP

[7] = AUC in mouse at 10 mg/kg, po; assay type: ADME, organism-based; conditions: in vivo
[8] = biological target: Mast/stem cell growth factor receptor Kit (Homo sapiens, UniProt P10721); test: Inhibition of cKIT (unknown origin)
Sequence of Mast/stem cell growth factor receptor Kit (P10721 whole entry): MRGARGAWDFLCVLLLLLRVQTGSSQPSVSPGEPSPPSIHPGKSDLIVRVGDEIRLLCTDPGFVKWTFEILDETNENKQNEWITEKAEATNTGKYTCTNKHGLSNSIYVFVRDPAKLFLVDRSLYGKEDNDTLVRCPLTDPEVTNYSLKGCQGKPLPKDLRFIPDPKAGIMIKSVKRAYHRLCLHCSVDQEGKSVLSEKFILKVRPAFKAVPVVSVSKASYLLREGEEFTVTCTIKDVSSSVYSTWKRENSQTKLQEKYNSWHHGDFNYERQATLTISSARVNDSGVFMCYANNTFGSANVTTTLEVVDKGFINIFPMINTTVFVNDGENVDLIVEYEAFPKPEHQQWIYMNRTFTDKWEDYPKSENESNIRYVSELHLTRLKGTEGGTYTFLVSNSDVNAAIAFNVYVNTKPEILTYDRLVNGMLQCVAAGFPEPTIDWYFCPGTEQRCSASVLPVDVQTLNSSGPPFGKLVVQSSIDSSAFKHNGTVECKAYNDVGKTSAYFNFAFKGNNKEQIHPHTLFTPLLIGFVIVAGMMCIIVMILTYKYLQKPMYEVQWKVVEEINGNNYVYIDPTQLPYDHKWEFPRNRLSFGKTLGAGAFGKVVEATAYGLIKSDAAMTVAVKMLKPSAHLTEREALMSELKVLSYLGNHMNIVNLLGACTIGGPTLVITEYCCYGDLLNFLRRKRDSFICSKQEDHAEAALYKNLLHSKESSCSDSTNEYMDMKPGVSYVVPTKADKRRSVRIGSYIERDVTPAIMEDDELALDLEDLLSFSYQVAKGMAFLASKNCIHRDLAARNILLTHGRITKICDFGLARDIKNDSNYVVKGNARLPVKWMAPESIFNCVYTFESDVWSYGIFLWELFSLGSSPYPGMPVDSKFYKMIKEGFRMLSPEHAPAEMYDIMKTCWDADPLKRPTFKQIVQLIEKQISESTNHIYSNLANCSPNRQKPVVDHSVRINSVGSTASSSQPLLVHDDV

[9] = biological target: T2, Tyrosine-protein kinase ITK/TSK (Homo sapiens, UniProt Q08881); test: Inhibition of ITK (unknown origin)
T2 sequence (Q08881 whole entry): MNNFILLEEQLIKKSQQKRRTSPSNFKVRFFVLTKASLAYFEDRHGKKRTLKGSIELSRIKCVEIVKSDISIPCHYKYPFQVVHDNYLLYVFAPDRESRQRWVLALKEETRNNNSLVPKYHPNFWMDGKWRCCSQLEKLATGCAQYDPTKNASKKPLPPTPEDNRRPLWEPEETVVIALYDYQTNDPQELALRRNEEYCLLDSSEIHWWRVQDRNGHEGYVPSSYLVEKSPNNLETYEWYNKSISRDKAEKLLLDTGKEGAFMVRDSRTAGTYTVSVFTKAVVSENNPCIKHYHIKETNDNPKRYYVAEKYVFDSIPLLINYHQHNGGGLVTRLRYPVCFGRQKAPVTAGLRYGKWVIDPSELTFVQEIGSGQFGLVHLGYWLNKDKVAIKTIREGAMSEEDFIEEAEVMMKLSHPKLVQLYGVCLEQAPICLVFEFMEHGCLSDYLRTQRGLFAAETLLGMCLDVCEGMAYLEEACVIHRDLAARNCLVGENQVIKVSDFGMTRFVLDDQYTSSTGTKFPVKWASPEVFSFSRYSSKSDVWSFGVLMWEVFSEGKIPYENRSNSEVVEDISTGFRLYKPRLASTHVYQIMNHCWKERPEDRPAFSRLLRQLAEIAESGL

[10] = biological target: T3, Tyrosine-protein kinase TXK (Homo sapiens, UniProt P42681); test: Inhibition of TXK (unknown origin)
T3 sequence (P42681 whole entry): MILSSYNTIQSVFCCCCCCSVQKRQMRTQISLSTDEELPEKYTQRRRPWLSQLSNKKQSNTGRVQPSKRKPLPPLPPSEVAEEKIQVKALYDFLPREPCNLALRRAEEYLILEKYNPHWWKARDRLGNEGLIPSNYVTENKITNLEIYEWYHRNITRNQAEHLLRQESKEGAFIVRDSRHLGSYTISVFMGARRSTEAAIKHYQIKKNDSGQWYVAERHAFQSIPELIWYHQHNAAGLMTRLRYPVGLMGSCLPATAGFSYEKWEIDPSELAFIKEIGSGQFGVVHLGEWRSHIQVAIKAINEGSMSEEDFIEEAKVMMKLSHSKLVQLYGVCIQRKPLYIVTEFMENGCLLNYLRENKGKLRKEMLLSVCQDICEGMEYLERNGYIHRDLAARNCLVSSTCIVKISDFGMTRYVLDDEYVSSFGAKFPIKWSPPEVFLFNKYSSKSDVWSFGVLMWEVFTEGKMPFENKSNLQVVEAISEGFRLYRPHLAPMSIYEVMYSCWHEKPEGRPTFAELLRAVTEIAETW

Aurora kinase A = biological target: T4, Aurora kinase A (Homo sapiens, UniProt O14965); test: Inhibition of Aurora-A (unknown origin)
T4 sequence (O14965 whole entry): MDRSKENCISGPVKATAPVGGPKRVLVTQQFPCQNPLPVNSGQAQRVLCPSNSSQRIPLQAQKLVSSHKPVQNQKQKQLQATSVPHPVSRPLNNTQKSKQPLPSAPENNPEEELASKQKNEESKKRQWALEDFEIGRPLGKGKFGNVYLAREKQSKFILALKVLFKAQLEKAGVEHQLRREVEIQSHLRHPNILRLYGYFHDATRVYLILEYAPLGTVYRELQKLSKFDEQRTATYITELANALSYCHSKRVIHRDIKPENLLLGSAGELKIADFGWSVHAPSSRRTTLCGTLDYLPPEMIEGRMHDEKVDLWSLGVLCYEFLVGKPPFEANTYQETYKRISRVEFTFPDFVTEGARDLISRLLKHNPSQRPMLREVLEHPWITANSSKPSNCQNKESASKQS

[11] = biological target: T5, Cytoplasmic tyrosine-protein kinase BMX (Homo sapiens, UniProt P51813); test: Inhibition of BMX (unknown origin)
T5 sequence (P51813 whole entry): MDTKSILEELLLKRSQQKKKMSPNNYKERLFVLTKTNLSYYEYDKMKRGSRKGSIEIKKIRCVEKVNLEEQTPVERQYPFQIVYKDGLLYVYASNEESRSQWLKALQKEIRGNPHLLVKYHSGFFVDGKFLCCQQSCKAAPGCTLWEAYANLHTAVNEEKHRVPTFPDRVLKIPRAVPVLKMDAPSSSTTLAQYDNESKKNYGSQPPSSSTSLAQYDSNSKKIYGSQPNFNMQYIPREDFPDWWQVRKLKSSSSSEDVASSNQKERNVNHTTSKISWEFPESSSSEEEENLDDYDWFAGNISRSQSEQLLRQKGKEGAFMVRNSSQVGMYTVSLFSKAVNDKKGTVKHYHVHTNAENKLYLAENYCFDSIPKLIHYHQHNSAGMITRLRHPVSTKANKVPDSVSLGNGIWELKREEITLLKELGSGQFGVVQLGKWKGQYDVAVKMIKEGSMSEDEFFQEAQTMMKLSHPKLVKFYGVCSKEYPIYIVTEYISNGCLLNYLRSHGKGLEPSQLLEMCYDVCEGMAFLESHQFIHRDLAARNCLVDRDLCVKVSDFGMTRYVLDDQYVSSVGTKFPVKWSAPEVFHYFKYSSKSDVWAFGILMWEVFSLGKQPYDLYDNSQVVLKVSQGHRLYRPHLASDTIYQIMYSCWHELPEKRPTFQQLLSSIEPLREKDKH

[12] = biological target: Tyrosine-protein kinase JAK2 (Homo sapiens, UniProt O60674); test: Inhibition of JAK2 (unknown origin)
Sequence of Tyrosine-protein kinase JAK2 (O60674 whole entry): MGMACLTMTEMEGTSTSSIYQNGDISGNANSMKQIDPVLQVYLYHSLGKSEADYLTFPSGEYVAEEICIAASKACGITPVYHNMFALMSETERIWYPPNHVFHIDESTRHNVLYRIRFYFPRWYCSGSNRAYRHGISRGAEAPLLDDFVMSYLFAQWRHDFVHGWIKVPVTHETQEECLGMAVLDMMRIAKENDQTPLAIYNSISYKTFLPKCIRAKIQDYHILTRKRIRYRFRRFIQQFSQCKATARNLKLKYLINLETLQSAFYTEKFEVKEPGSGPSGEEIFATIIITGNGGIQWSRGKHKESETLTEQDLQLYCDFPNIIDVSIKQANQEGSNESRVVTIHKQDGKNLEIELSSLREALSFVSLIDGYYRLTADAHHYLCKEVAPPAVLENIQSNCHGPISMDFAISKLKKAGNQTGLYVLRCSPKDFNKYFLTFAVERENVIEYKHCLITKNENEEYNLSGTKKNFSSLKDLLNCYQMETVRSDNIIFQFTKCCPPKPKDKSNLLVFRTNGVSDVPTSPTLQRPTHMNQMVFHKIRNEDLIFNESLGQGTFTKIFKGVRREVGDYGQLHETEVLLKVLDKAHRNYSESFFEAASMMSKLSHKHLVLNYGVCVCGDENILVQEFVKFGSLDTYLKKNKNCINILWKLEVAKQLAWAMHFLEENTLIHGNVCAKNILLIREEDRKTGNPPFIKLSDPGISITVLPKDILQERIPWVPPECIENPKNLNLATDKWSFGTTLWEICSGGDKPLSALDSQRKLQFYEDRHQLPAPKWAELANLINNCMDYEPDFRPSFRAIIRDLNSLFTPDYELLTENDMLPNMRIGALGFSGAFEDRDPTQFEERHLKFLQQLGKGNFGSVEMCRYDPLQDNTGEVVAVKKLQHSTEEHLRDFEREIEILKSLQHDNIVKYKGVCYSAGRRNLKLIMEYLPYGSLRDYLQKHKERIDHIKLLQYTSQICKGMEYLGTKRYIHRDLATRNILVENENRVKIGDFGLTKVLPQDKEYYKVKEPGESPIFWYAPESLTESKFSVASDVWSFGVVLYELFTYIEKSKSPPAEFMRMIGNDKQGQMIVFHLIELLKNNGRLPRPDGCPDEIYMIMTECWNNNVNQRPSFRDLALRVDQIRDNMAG

[13] = Drugrecovery in rat liver microsomes after 10 mins; assay type: ADME
Procedure, shortened: (§1)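 Test compound at 0.5 μM was incubated with human, rat or mouse liver microsomes for 10 minutes at 37 °C. The readout was the percentage of unchanged compound recovered after incubation.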

[14] = Drugrecovery in mouse liver microsomes after 10 mins; assay type: ADME; procedure, shortened: as §1
[15] = Drugrecovery in human liver microsomes after 10 mins; assay type: ADME; procedure, shortened: as §1

Sequence of Tyrosine-protein kinase BTK (Q06187 whole entry): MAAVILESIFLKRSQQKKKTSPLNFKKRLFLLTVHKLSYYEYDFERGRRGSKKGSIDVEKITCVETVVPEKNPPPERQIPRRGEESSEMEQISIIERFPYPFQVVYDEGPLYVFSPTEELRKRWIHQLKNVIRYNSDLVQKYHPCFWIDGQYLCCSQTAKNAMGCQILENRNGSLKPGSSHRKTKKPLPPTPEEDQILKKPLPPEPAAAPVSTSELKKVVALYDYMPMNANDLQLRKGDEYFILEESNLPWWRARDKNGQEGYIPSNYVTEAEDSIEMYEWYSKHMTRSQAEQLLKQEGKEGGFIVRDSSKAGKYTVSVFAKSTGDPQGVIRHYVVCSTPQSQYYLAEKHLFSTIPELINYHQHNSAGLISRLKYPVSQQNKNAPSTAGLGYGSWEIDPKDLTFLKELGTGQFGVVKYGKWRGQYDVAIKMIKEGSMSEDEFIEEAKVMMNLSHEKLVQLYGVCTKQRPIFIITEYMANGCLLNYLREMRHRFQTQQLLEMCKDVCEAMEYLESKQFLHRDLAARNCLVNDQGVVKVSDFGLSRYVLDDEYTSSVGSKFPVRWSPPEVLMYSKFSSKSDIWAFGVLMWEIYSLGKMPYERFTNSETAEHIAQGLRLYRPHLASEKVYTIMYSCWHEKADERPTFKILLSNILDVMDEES

Structure (SMILES): CC(=O)Nc1cccc(-c2ccc(C(N)=O)c3[nH]c4cc(C(=O)N5CCN(C)CC5)ccc4c23)c1C
IC50 [2]: 108 nM
IC50 [3]: 162 nM
IC50 [4]: > 2000 nM
IC50 [5]: 2700 nM
IC50 [12]: 212 nM
IC50 [6]: 204 nM
IC50 [8]: 471 nM
IC50 [9]: 55 nM
IC50 [10]: 172 nM
IC50 (Aurora kinase A): > 2000 nM
IC50 [11]: 193 nM

Structure (SMILES): NC(=O)c1cc(-c2cccc(Cl)c2)cc2c1[nH]c1ccc(C(=O)N3CCOCC3)cc12
IC50 [1]: 189 nM
IC50 [12]: 1.7 nM

Structure (SMILES): COc1ccc(-c2cc(C(N)=O)c3[nH]c4ccc(C(=O)N5CCOCC5)cc4c3c2)cc1
IC50 [1]: 327 nM
IC50 [12]: 2 nM

Structure (SMILES): NC(=O)c1cc(-c2ccc(Cl)cc2)cc2c1[nH]c1ccc(C(=O)N3CCOCC3)cc12
IC50 [1]: 308 nM
IC50 [12]: 2.6 nM

Structure (SMILES): CN1CCN(C(=O)c2ccc3c(c2)[nH]c2c(C(N)=O)cc(-c4ccc(Cl)c(Cl)c4)cc23)CC1
IC50 [1]: 812 nM
IC50 [12]: 6.2 nM

Structure (SMILES): CC(=O)Nc1cccc(-c2cc(C(N)=O)c3[nH]c4cc(C(=O)N5CCN(C)CC5)ccc4c3c2)c1
IC50 [1]: 379 nM
IC50 [12]: 27 nM

Structure (SMILES): CC(C)(C)c1ccc(C(=O)N[C@@H]2CCCN(c3ccc(C(N)=O)c(Nc4ccc(C(=O)N5CCOCC5)cc4)n3)C2)cc1
remaining at 10 min [13]: < 3%
remaining at 10 min [14]: < 3%
remaining at 10 min [15]: < 3%

Further compounds by falling IC50 [1], results first:

IC50 [1]: 436 nM
IC50 [12]: 5.5 nM
Structure (SMILES): COc1ccc(-c2cc(C(N)=O)c3[nH]c4cc(C(=O)N5CCN(C)CC5)ccc4c3c2)cc1

IC50 [1]: 404 nM
IC50 [12]: 4.3 nM
Structure (SMILES): COc1cccc(-c2cc(C(N)=O)c3[nH]c4cc(C(=O)N5CCN(C)CC5)ccc4c3c2)c1

IC50 [1]: 15 nM
IC50 [2]: 81 nM
IC50 [3]: 116 nM
IC50 [4]: 753 nM
IC50 [5]: 610 nM
IC50 [6]: 68 nM
AUC [7]: 25.6 µM·h
IC50 [8]: 41 nM
IC50 [9]: 39 nM
IC50 [10]: 119 nM
IC50 (Aurora kinase A): 444 nM
IC50 [11]: 119 nM
Structure (SMILES): CN1CCN(C(=O)c2ccc3c(c2)[nH]c2c(C(N)=O)ccc(-c4ccccc4F)c23)CC1

IC50 [1]: 3 nM
IC50 [2]: 569 nM
IC50 [3]: 41 nM
IC50 [4]: 14300 nM
IC50 [5]: > 50000 nM
IC50 [6]: 824 nM
IC50 [8]: 1050 nM
IC50 [9]: 115 nM
IC50 [10]: 95 nM
IC50 (Aurora kinase A): 493 nM
IC50 [11]: 109 nM
Structure (SMILES): CN1CCN(C(=O)c2ccc3c(c2)[nH]c2c(C(N)=O)ccc(-c4cccc(NC(=O)c5ccc(N(C)C)cc5)c4F)c23)CC1
